The record followed here is ChEMBL document CHEMBL4049456, “Identification of 4-(Aminomethyl)-6-(trifluoromethyl)-2-(phenoxy)pyridine Derivatives as Potent, Selective, and Orally Efficacious Inhibitors of the Copper-Dependent Amine Oxidase, Lysyl Oxidase-Like 2 (LOXL2)” (J Med Chem, 2017).

Data set [1] concerns the target T1, Diamine oxidase [copper-containing] (Homo sapiens) (UniProt P19801).
T1 sequence (whole entry): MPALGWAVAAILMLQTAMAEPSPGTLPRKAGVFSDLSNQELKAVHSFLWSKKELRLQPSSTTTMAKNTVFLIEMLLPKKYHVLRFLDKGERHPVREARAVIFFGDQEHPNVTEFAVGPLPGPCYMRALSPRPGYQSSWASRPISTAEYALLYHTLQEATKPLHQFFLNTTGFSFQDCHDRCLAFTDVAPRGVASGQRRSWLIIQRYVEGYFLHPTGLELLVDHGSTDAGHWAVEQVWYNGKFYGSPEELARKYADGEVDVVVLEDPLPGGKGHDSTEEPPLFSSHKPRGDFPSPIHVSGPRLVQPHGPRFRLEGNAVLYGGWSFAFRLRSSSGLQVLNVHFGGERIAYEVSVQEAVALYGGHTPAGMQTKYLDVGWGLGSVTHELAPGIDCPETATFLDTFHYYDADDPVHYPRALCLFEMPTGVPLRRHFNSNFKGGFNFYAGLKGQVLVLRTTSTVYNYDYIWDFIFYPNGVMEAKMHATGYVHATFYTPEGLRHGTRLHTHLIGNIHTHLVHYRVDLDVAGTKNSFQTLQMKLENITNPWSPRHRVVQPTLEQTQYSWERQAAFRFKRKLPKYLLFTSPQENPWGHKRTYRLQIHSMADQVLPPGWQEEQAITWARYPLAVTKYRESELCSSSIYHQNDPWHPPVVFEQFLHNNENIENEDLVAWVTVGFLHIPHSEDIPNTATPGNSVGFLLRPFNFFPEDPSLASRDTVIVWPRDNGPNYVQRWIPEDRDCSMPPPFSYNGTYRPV
Kind of data set: Inhibition of recombinant human DAO assessed as reduction of H2O2 production from oxidative deamination of DAP at 10 uM preincubated for 2 hrs followed by substrate addition measured every 2 mins for 1 hr by amplex red reagent-based fluorescence assay. Put shortly: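 Purified recombinant human DAO was preincubated with compound for 2 h and DAP used as substrate. Percent inhibition was calculated against vehicle and enzyme-free controls.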

A further data set concerns the target T2, MAO-B (Homo sapiens, UniProt P27338).
T2 sequence (P27338 whole entry): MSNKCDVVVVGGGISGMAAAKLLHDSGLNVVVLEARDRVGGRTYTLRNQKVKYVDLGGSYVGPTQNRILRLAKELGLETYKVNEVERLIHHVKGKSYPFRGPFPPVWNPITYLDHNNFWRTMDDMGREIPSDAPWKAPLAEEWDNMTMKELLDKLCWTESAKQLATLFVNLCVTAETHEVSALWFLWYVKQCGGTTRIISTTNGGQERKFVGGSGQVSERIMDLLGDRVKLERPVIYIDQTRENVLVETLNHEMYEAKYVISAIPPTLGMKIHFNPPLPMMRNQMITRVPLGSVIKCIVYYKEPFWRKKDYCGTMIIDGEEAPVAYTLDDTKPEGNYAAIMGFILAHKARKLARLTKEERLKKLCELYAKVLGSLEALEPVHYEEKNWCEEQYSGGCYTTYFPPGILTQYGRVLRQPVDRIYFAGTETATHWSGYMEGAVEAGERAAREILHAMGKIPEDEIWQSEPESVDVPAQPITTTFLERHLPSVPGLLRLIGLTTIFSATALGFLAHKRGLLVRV
Kind of data set: Inhibition of recombinant human MAO-B assessed as reduction of H2O2 production from oxidative deamination of benzylamine at 10 uM preincubated for 2 hrs followed by substrate addition. The conditions noted are these: probe benzylamine. Put shortly:
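Purified recombinant human MAO-A (tyramine substrate) or MAO-B (benzylamine substrate) was preincubated with compound for 2 h. Percent inhibition was calculated against vehicle and enzyme-free controls.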

Data set [2] addresses T3, Lysyl oxidase homolog 2 (Homo sapiens) (UniProt Q9Y4K0).
T3 sequence (whole entry): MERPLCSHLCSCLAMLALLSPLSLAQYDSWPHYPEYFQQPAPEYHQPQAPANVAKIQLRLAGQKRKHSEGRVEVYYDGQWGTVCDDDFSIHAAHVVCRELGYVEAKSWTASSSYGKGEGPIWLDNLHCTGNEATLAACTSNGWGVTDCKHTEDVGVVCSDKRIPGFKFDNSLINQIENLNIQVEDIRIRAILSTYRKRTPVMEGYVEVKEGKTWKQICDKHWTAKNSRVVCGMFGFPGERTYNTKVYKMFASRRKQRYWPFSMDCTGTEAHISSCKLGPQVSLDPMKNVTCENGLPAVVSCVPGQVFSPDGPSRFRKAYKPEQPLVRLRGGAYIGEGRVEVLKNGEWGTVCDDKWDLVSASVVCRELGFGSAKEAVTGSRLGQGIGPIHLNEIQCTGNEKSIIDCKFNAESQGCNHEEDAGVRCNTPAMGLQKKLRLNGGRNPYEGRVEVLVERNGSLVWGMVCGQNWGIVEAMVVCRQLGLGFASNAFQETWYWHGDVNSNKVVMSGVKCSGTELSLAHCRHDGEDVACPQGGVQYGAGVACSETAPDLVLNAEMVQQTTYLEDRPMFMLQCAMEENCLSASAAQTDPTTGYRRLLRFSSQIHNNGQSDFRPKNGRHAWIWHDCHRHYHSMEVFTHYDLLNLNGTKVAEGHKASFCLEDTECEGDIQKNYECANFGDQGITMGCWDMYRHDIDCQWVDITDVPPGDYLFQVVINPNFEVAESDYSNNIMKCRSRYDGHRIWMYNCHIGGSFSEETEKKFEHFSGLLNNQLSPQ
Kind of data set: Irreversible inhibition of human LOXL2 assessed as reduction of H2O2 production from oxidative deamination of DAP at 1000 times IC50 preincubated for 2 hrs followed by compound washout and subsequent incubation for 2 hrs prior to substrate addition measured every 2 mins for 40 mins by amplex red reagent-based fluorescence assay relative to control. Put shortly:
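Wells were washed repeatedly with PBS and equilibrated for 2 h. Recovered activity was then compared with nonwashed controls.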

Data set [3] deals with T3, Lysyl oxidase homolog 2 (Homo sapiens). Kind of data set: Irreversible inhibition of human LOXL2 assessed as catalytic activity preincubated for 2 hrs followed by substrate addition measured every 2 mins for 1 hr by amplex red reagent-based fluorescence assay relative to control. Details: concentration or dose not given beside the values.
A further data set relates to Mus musculus. Put plainly: Toxicity in C57BL/6 mouse assessed as body weight loss at 3 to 60 mg/kg, po qd administered 15 days starting 1 day prior to bleomycin instillation. The format is organism-based. Conditions: in vivo.
The nature of data set [4]: Protein binding in human plasma. It is filed as ADME, cell-free. Conditions: read-out: PPB (converted).

One may read the inhibition as how much of the control response was suppressed. Regarding `Cl.NCc1cc(Oc2cccc(C(=O)N3C[C@@H](O)[C@H](F)C3)c2)nc(C(F)(F)F)c1` (racemic), the inhibition is below 10% in data set [1], 77% in data set [2] and 97% in data set [3]. Also, the inhibition at 2 h, 10 µM at MAO-B was below 10%. Moreover, the Activity in the data set with Mus musculus is below 5%. Moreover, in data set [4], the fraction unbound is 0.32.
